Values after ≈ are worked out from the molar mass of the structure shown.
Key:
Mus musculus [1] = assay: ED50 value was measured by sc administration against streptococcus pyogenes infection in mice (in vivo, in experiment 2); assay type: functional
Summary of the method: (§1)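 Infected mice were dosed orally or subcutaneously at 1 and 5 h postinfection, 0.25 mL of antibiotic solution in 10% aqueous ethanol per dose. Tartaric acid was added where needed for solubility. Several dose concentrations were tested to give the ED50.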

Mus musculus [2] = assay: (§2) ED50 value was measured by sc administration against streptococcus pyogenes infection in mice (in vivo, in experiment 3); assay type: functional; summary of the method: as §1
Mus musculus [3] = assay: ED50 value was measured by po administration against streptococcus pyogenes infection in mice (in vivo, in experiment 2); assay type: functional; summary of the method: as §1
Mus musculus [4] = assay: ED50 value was measured by sc administration against staphylococcus aureus infection in mice (in vivo, in experiment 2); assay type: functional; summary of the method: as §1
Mus musculus [5] = assay: ED50 value was measured by sc administration against streptococcus pneumoniae infection in mice (in vivo, in experiment 2); assay type: functional; summary of the method: as §1
Mus musculus [6] = assay: ED50 value was measured by po administration against streptococcus pneumoniae infection in mice (in vivo, in experiment 2); assay type: functional; summary of the method: as §1
Mus musculus [7] = assay: Plasma concentration in mice was determined by oral administration, 20 mg/kg at 1 h; assay type: functional, organism-based; set-up: dose 20 mg/kg
Summary of the method: (§3)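 Mice given 20 mg/kg orally or subcutaneously; peripheral plasma sampled at 5, 20 and 40 min and at 1, 2 and 4 h after dosing. Microbiological assay used Micrococcus luteus seeded in Antibiotic Medium 1, with zone sizes converted by the compound's own standard curve. Each value is the average of five mice per time point.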

Mus musculus [8] = assay: Plasma concentration in mice was determined by oral administration, 20 mg/kg at 2 h; assay type: functional, organism-based; set-up: dose 20 mg/kg; summary of the method: as §3
Mus musculus [9] = assay: Plasma concentration in mice was determined by oral administration, 20 mg/kg at 20 min; assay type: functional, organism-based; set-up: dose 20 mg/kg; summary of the method: as §3
Mus musculus [10] = assay: Plasma concentration in mice was determined by oral administration, 20 mg/kg at 4 h; assay type: functional, organism-based; set-up: dose 20 mg/kg; summary of the method: as §3
Mus musculus [11] = assay: Plasma concentration in mice was determined by oral administration, 20 mg/kg at 40 min; assay type: functional, organism-based; set-up: dose 20 mg/kg; summary of the method: as §3
Mus musculus [12] = assay: Plasma concentration in mice was determined by oral administration, 20 mg/kg at 5 min; assay type: functional, organism-based; set-up: dose 20 mg/kg; summary of the method: as §3
Rattus norvegicus [13] = species: Rattus norvegicus; assay: Fluid concentration in kidney tissue was determined in rats at 0.5 h; assay type: functional
Summary of the method: (§4)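 Rats were gavaged at 20 mg/kg and tissues sampled 0.5–6 h after dosing. Drug was assayed microbiologically with Micrococcus luteus seeded in Antibiotic Media 1. Zone sizes were read against each compound's own standard curve. Values are the mean of three rats per time point, in μg/g.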

Rattus norvegicus [14] = species: Rattus norvegicus; assay: Fluid concentration in kidney tissue was determined in rats at 6 h; assay type: functional; summary of the method: as §4
Rattus norvegicus [15] = species: Rattus norvegicus; assay: Fluid concentration in liver tissue was determined in rats at 2 h; assay type: functional
Summary of the method: (§5)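 Rats dosed by gavage at 20 mg/kg; lung, liver, kidney, urine and serum sampled at 0.5, 1, 2, 4 and 6 h after dosing. Antibiotic measured by microbiological assay with Micrococcus luteus seeded in Antibiotic Medium 1. Zone sizes were read against the standard curve for the same compound. Each value is the average of three rats per time point.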

Rattus norvegicus [16] = species: Rattus norvegicus; assay: Fluid concentration in liver tissue was determined in rats at 6 h; assay type: functional; summary of the method: as §5
Rattus norvegicus [17] = species: Rattus norvegicus; assay: Fluid concentration in serum tissue was determined in rats at 0.5 h; assay type: functional; summary of the method: as §5
Rattus norvegicus [18] = species: Rattus norvegicus; assay: Fluid concentration in serum tissue was determined in rats at 1 h; assay type: functional; summary of the method: as §5
Rattus norvegicus [19] = species: Rattus norvegicus; assay: Fluid concentration in serum tissue was determined in rats at 2 h; assay type: functional; summary of the method: as §5
Rattus norvegicus [20] = species: Rattus norvegicus; assay: Fluid concentration in serum tissue was determined in rats at 4 h; assay type: functional; summary of the method: as §5
Rattus norvegicus [21] = species: Rattus norvegicus; assay: Fluid concentration in urine tissue was determined in rats at 0.5 h; assay type: functional; summary of the method: as §5
Rattus norvegicus [22] = species: Rattus norvegicus; assay: Fluid concentration in urine tissue was determined in rats at 1 h; assay type: functional; summary of the method: as §5
Rattus norvegicus [23] = species: Rattus norvegicus; assay: Fluid concentration in urine tissue was determined in rats at 2 h; assay type: functional; summary of the method: as §5
Rattus norvegicus [24] = species: Rattus norvegicus; assay: Fluid concentration in urine tissue was determined in rats at 4 h; assay type: functional; summary of the method: as §5
Rattus norvegicus [25] = assay: Plasma concentration in rats was determined by subcutaneous administration, 20 mg/kg at 1 h; assay type: functional, organism-based; set-up: dose 20 mg/kg
Summary of the method: (§6)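 Peripheral plasma antibiotic levels in rats given 20 mg/kg orally or subcutaneously. Plasma was sampled at timed points after dosing. Levels were measured by microbiological agar assay with Micrococcus luteus seeded in Antibiotic Media 1, reading zone sizes, and were calculated from a standard curve for the appropriate compound. Each value is the average of three rats per time point, in μg/mL.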

Rattus norvegicus [26] = assay: Plasma concentration in rats was determined by subcutaneous administration, 20 mg/kg at 20 min; assay type: functional, organism-based; set-up: dose 20 mg/kg; summary of the method: as §6
Rattus norvegicus [27] = assay: Plasma concentration in rats was determined by subcutaneous administration, 20 mg/kg at 40 min; assay type: functional, organism-based; set-up: dose 20 mg/kg; summary of the method: as §6
Rattus norvegicus [28] = assay: Plasma concentration in rats was determined by subcutaneous administration, 20 mg/kg at 5 min; assay type: functional, organism-based; set-up: dose 20 mg/kg; summary of the method: as §6
Mus musculus [29] = assay: ED50 value was measured by po administration against staphylococcus aureus infection in mice (in vivo, in experiment 2); assay type: functional; summary of the method: as §1
Rattus norvegicus [30] = species: Rattus norvegicus
Rattus norvegicus [31] = species: Rattus norvegicus; remark: listed apart in the source
Rattus norvegicus [32] = species: Rattus norvegicus; remark: listed apart in the source
Rattus norvegicus [33] = species: Rattus norvegicus; remark: listed apart in the source
Mus musculus [34] = assay: as §2; assay type: functional; remark: listed apart in the source
Rattus norvegicus [35] = species: Rattus norvegicus; assay: Fluid concentration in urine was determined in rats at 1 hr; assay type: functional; summary of the method: as §5
Rattus norvegicus [36] = species: Rattus norvegicus; assay: Fluid concentration in urine was determined in rats at 2 hr; assay type: functional; summary of the method: as §5
Rattus norvegicus [37] = species: Rattus norvegicus; assay: Fluid concentration in urine was determined in rats at 4 hr; assay type: functional; summary of the method: as §5
Rattus norvegicus [38] = species: Rattus norvegicus; assay: Fluid concentration in kidney tissue was determined in rats at 0.5 hr; assay type: functional; summary of the method: as §4
Rattus norvegicus [39] = species: Rattus norvegicus; assay: Fluid concentration in kidney tissue was determined in rats at 2 hr; assay type: functional; summary of the method: as §4
Rattus norvegicus [40] = species: Rattus norvegicus; assay: Fluid concentration in kidney tissue was determined in rats at 4 hr; assay type: functional; summary of the method: as §4
Rattus norvegicus [41] = species: Rattus norvegicus; assay: Fluid concentration in liver tissue was determined in rats at 2 hr; assay type: functional; summary of the method: as §5
Rattus norvegicus [42] = species: Rattus norvegicus; assay: Fluid concentration in liver tissue was determined in rats at 4 hr; assay type: functional; summary of the method: as §5
Rattus norvegicus [43] = species: Rattus norvegicus; assay: Fluid concentration in serum was determined in rats at 0.5 hr; assay type: functional; summary of the method: as §5
Rattus norvegicus [44] = species: Rattus norvegicus; assay: Fluid concentration in serum was determined in rats at 1 hr; assay type: functional; summary of the method: as §5
Rattus norvegicus [45] = assay: Plasma concentration in rats was determined by subcutaneous administration, 20 mg/kg at 2 hr; assay type: functional, organism-based; set-up: dose 20 mg/kg; summary of the method: as §6
Rattus norvegicus [46] = assay: Plasma concentration in rats was determined by oral administration, 20 mg/kg at 1 hr; assay type: functional, organism-based; set-up: dose 20 mg/kg; summary of the method: as §6
Rattus norvegicus [47] = assay: Plasma concentration in rats was determined by oral administration, 20 mg/kg at 4 hr; assay type: functional, organism-based; set-up: dose 20 mg/kg; summary of the method: as §6
Enterococcus faecalis = assay: MIC value was measured against streptococcus faecalis X66; assay type: functional
Summary of the method: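 Susceptibility determined by standard agar-dilution method against a panel of bacterial strains.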

Mus musculus [48] = species: Mus musculus
Mus musculus [49] = species: Mus musculus; remark: listed apart in the source
Mus musculus [50] = species: Mus musculus; remark: listed apart in the source
Rattus norvegicus [51] = species: Rattus norvegicus; remark: listed apart in the source
Rattus norvegicus [52] = species: Rattus norvegicus; remark: listed apart in the source
Rattus norvegicus [53] = species: Rattus norvegicus; remark: listed apart in the source
Rattus norvegicus [54] = species: Rattus norvegicus; remark: listed apart in the source
Rattus norvegicus [55] = species: Rattus norvegicus; remark: listed apart in the source

## CCCN[C@@H]1[C@H](C)[C@@H](O)[C@](C)(O)[C@@H](CC)OC(=O)[C@H](C)[C@@H](OC2CC(C)(OC)C(O)C(C)O2)[C@H](C)[C@@H](OC2OC(C)CC(N(C)C)C2O)[C@](C)(O)C[C@H]1C (stereo partly specified)
Mus musculus [1]
  ED50: 1.4 mg/kg
Mus musculus [2]
  ED50: 1.7 mg/kg
Mus musculus [3]
  ED50: 6 mg/kg
Mus musculus [4]
  ED50: 2.1 mg/kg
Mus musculus [5]
  ED50: 2.1 mg/kg
Mus musculus [6]
  ED50: 13 mg/kg
Mus musculus [7]
  Plasma concentration: 0.08 µg/mL
Mus musculus [8]
  Plasma concentration: 0.07 µg/mL
Mus musculus [9]
  Plasma concentration: 0.01 µg/mL
Mus musculus [10]
  Plasma concentration: 0.06 µg/mL
Mus musculus [11]
  Plasma concentration: 0.036 µg/mL
Mus musculus [12]
  Plasma concentration: 0 µg/mL
Rattus norvegicus [13]
  Activity: 0.1 µg/mL
Rattus norvegicus [14]
  Activity: 3.21 µg/mL
Rattus norvegicus [15]
  Activity: 2.99 µg/mL
Rattus norvegicus [16]
  Activity: 1.19 µg/mL
Rattus norvegicus [17]
  Activity: 0.15 µg/mL
Rattus norvegicus [18]
  Activity: 0.04 µg/mL
Rattus norvegicus [19]
  Activity: 0.23 µg/mL
Rattus norvegicus [20]
  Activity: 0.12 µg/mL
Rattus norvegicus [21]
  Activity: 3.92 µg/mL
Rattus norvegicus [22]
  Activity: 3.78 µg/mL
Rattus norvegicus [23]
  Activity: 4.8 µg/mL
Rattus norvegicus [24]
  Activity: 18.63 µg/mL
Rattus norvegicus [25]
  Plasma concentration: 0.14 µg/mL
Rattus norvegicus [26]
  Plasma concentration: 0.07 µg/mL
Rattus norvegicus [27]
  Plasma concentration: 0.14 µg/mL
Rattus norvegicus [28]
  Plasma concentration: 0.04 µg/mL
Mus musculus [29]
  ED50: 25 mg/kg
Rattus norvegicus [30]
  Plasma concentration: 0.01 µg/mL
Rattus norvegicus [31]
  Plasma concentration: 0.28 µg/mL
Rattus norvegicus [32]
  Plasma concentration: 0.08 µg/mL
Rattus norvegicus [33]
  Plasma concentration: 0.06 µg/mL

## CC[C@H]1OC(=O)[C@H](C)[C@@H](O[C@H]2C[C@@](C)(OC)[C@@H](O)[C@H](C)O2)[C@H](C)[C@@H](O[C@@H]2O[C@H](C)C[C@H](N(C)C)[C@H]2O)[C@](C)(O)C[C@@H](C)C(=O)[C@H](C)[C@@H](O)[C@]1(C)O [ERYTHROMYCIN]
Mus musculus [34]
  ED50: 2.8 mg/kg
Rattus norvegicus [35]
  Activity: 10.8 µg/mL
Rattus norvegicus [36]
  Activity: 2.5 µg/mL
Rattus norvegicus [37]
  Activity: 8.8 µg/mL
Rattus norvegicus [38]
  Activity: 0.17 µg/mL
Rattus norvegicus [39]
  Activity: 0 µg/mL
Rattus norvegicus [40]
  Activity: 0 µg/mL
Rattus norvegicus [41]
  Activity: 0.04 µg/mL
Rattus norvegicus [42]
  Activity: 0 µg/mL
Rattus norvegicus [43]
  Activity: 0.01 µg/mL
Rattus norvegicus [44]
  Activity: 0.4 µg/mL
Rattus norvegicus [45]
  Plasma concentration: 1.06 µg/mL
Rattus norvegicus [46]
  Plasma concentration: 0.04 µg/mL
Rattus norvegicus [47]
  Plasma concentration: 0.02 µg/mL
Enterococcus faecalis
  MIC: 0.06 µg/mL (≈ 0.0818 µM)
Mus musculus [48]
  Plasma concentration: 0.01 µg/mL
Mus musculus [49]
  Plasma concentration: 0 µg/mL
Mus musculus [50]
  Plasma concentration: 0.1 µg/mL
Rattus norvegicus [51]
  Plasma concentration: 1.31 µg/mL
Rattus norvegicus [52]
  Plasma concentration: 1.21 µg/mL
Rattus norvegicus [53]
  Plasma concentration: 1.16 µg/mL
Rattus norvegicus [54]
  Plasma concentration: 4.2 µg/mL
Rattus norvegicus [55]
  Plasma concentration: 0 µg/mL

— ChEMBL document CHEMBL1125014, “Synthesis and structure-activity relationships of new 9-N-alkyl derivatives of 9(S)-erythromycylamine” (1990)
